From ChEMBL document CHEMBL3112482, “Nonclassical antifolates, part 5. Benzodiazepine analogs as a new class of DHFR inhibitors: synthesis, antitumor testing and molecular modeling study” (Eur J Med Chem, 2014)

Assays:
[1] = Growth inhibition of human SF539 cells at 10 uM after 48 hrs; format: functional; details: SF-539, 48 h, read-out: GI
In short: (§1)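 NCI 60-cell-line disease-oriented human tumor panel, single-dose primary screen at 10 µM. Data given as mean-graph percent growth of treated cells, reported as percent growth inhibition (GI %).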

MDA-MB-231 = test: Growth inhibition of human MDA-MB-231 cells at 10 uM after 48 hrs; format: functional; details: MDA-MB-231, 48 h, read-out: GI
In short: (§2)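 Single-dose primary screen in the NCI 60 human tumour cell line panel, run at the NCI facility. The panel covers nine subpanels: leukaemia, non-small cell lung, colon, CNS, melanoma, ovarian, renal, prostate and breast. Read-out was percent growth of treated cells, shown as a mean graph and reported as percent growth inhibition.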

Dihydrofolate reductase = target: T1, Dihydrofolate reductase (Bos taurus, UniProt P00376); test: Inhibition of bovine liver DHFR measured for every 1 min of 10 mins
T1 sequence (P00376 whole entry): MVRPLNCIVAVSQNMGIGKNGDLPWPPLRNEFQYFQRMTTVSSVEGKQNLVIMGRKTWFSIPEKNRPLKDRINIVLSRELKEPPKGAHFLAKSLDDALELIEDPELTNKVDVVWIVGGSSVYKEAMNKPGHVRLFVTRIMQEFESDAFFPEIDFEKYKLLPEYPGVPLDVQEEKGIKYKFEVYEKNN

NCI-H322M = test: Growth inhibition of human NCI-H322M cells at 10 uM after 48 hrs; format: functional; details: read-out: GI; in short: as §2
NCI-H23 = test: Growth inhibition of human NCI-H23 cells at 10 uM after 48 hrs; format: functional; details: NCI-H23, 48 h, read-out: GI; in short: as §2
K562 = test: Growth inhibition of human K562 cells at 10 uM after 48 hrs; format: functional; details: K562, 48 h, read-out: GI; in short: as §2
[2] = Growth inhibition of human UO31 cells at 10 uM after 48 hrs; format: functional; details: UO-31, 48 h, read-out: GI; in short: as §1
CCRF-CEM = test: Growth inhibition of human CCRF-CEM cells at 10 uM after 48 hrs; format: functional; details: read-out: GI; in short: as §2
A498 = test: Growth inhibition of human A498 cells at 10 uM after 48 hrs; format: functional; details: A498, 48 h, read-out: GI; in short: as §2
[3] = Growth inhibition of human EKVX cells at 10 uM after 48 hrs; format: functional; details: read-out: GI; in short: as §2
SNB-75 = test: Growth inhibition of human SNB75 cells at 10 uM after 48 hrs; format: functional; details: SNB-75, 48 h, read-out: GI; in short: as §1
[4] = Growth inhibition of human HOP92 cells at 10 uM after 48 hrs; format: functional; details: HOP-92, 48 h, read-out: GI; in short: as §2
SR = test: Growth inhibition of human SR cells at 10 uM after 48 hrs; format: functional; details: read-out: GI; in short: as §1
KM12 = test: Growth inhibition of human KM12 cells at 10 uM after 48 hrs; format: functional; details: KM12, 48 h, read-out: GI; in short: as §2
HL-60(TB) = test: Growth inhibition of human HL-60(TB) cells at 10 uM after 48 hrs; format: functional; details: HL-60, 48 h, read-out: GI
In short: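 NCI 60-cell-line human tumour panel covering nine subpanels (leukaemia, non-small cell lung, colon, CNS, melanoma, ovarian, renal, prostate, breast), run at the NCI facility. Primary screen tested a single dose of each compound. Read-out was percent growth of treated cells versus untreated cells, reported from the mean graph as percentage growth inhibition.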

IGROV-1 = test: Growth inhibition of human IGROV1 cells at 10 uM after 48 hrs; format: functional; details: IGROV-1, 48 h, read-out: GI; in short: as §2
[5] = Growth inhibition of human NCI-ADR-RES cells at 10 uM after 48 hrs; format: functional; details: read-out: GI; in short: as §2
PC-3 = test: Growth inhibition of human PC3 cells at 10 uM after 48 hrs; format: functional; details: PC-3, 48 h, read-out: GI; in short: as §2
SK-MEL-5 = test: Growth inhibition of human SK-MEL-5 cells at 10 uM after 48 hrs; format: functional; details: SK-MEL-5, 48 h, read-out: GI; in short: as §1
MCF7 = test: Growth inhibition of human MCF7 cells at 10 uM after 48 hrs; format: functional; details: MCF7, 48 h, read-out: GI; in short: as §2
NCI-H460 = test: Growth inhibition of human NCI-H460 cells at 10 uM after 48 hrs; format: functional; details: NCI-H460, 48 h, read-out: GI; in short: as §2
786-0 = test: Growth inhibition of human 786-0 cells at 10 uM after 48 hrs; format: functional; details: 786-0, 48 h, read-out: GI; in short: as §2
SW-620 = test: Growth inhibition of human SW620 cells at 10 uM after 48 hrs; format: functional; details: SW-620, 48 h, read-out: GI; in short: as §1
SF-268 = test: Growth inhibition of human SF268 cells at 10 uM after 48 hrs; format: functional; details: SF-268, 48 h, read-out: GI; in short: as §1
SK-OV-3 = test: Growth inhibition of human SKOV3 cells at 10 uM after 48 hrs; format: functional; details: SK-OV-3, 48 h, read-out: GI; in short: as §1
[6] = Growth inhibition of human OVCAR5 cells at 10 uM after 48 hrs; format: functional; details: OVCAR-5, 48 h, read-out: GI; in short: as §2
T47D = test: Growth inhibition of human T47D cells at 10 uM after 48 hrs; format: functional; details: read-out: GI; in short: as §1
MDA-MB-468 = test: Growth inhibition of human MDA-MB-468 cells at 10 uM after 48 hrs; format: functional; details: MDA-MB-468, 48 h, read-out: GI; in short: as §2
CAKI-1 = test: Growth inhibition of human CAKI-1 cells at 10 uM after 48 hrs; format: functional; details: CAKI-1, 48 h, read-out: GI; in short: as §2
DU-145 = test: Growth inhibition of human DU145 cells at 10 uM after 48 hrs; format: functional; details: DU-145, 48 h, read-out: GI; in short: as §2
SNB-19 = test: Growth inhibition of human SNB19 cells at 10 uM after 48 hrs; format: functional; details: SNB-19, 48 h, read-out: GI; in short: as §1
[7] = Growth inhibition of human Hs 578T cells at 10 uM after 48 hrs; format: functional; details: read-out: GI; in short: as §2
ACHN = test: Growth inhibition of human ACHN cells at 10 uM after 48 hrs; format: functional; details: read-out: GI; in short: as §2
[8] = Growth inhibition of human HCC2998 cells at 10 uM after 48 hrs; format: functional; details: HCC 2998, 48 h, read-out: GI; in short: as §2
SK-MEL-28 = test: Growth inhibition of human SK-MEL-28 cells at 10 uM after 48 hrs; format: functional; details: SK-MEL-28, 48 h, read-out: GI; in short: as §1
[9] = Growth inhibition of human RXF393 cells at 10 uM after 48 hrs; format: functional; details: RXF 393, 48 h, read-out: GI; in short: as §2
[10] = Growth inhibition of human UACC257 cells at 10 uM after 48 hrs; format: functional; details: UACC-257, 48 h, read-out: GI; in short: as §1
TK-10 = test: Growth inhibition of human TK10 cells at 10 uM after 48 hrs; format: functional; details: TK-10, 48 h, read-out: GI; in short: as §1
[11] = Growth inhibition of human OVCAR4 cells at 10 uM after 48 hrs; format: functional; details: OVCAR-4, 48 h, read-out: GI; in short: as §2
[12] = Cytotoxicity against human leukemia cells at 10 uM after 48 hrs; format: functional; details: Leukemia cell

COc1ccc(/C=C2\CCCC3=C(c4ccc(OC)cc4)Nc4ccccc4N=C32)cc1
< 30%: inhibition of growth at 10 µM [1] | inhibition of growth at 10 µM (MDA-MB-231) | inhibition of growth at 10 µM (NCI-H322M) | inhibition of growth at 10 µM (NCI-H23) | inhibition of growth at 10 µM [2] | inhibition of growth at 10 µM (CCRF-CEM) | inhibition of growth at 10 µM (A498) | inhibition of growth at 10 µM [3] | inhibition of growth at 10 µM (SNB-75) | inhibition of growth at 10 µM [4] | inhibition of growth at 10 µM (HL-60(TB)) | inhibition of growth at 10 µM (IGROV-1) | inhibition of growth at 10 µM [5] | inhibition of growth at 10 µM (PC-3) | inhibition of growth at 10 µM (SK-MEL-5) | inhibition of growth at 10 µM (NCI-H460) | inhibition of growth at 10 µM (786-0) | inhibition of growth at 10 µM (SW-620) | inhibition of growth at 10 µM (SF-268) | inhibition of growth at 10 µM (SK-OV-3) | inhibition of growth at 10 µM [6] | inhibition of growth at 10 µM (T47D) | inhibition of growth at 10 µM (CAKI-1) | inhibition of growth at 10 µM (DU-145) | inhibition of growth at 10 µM (SNB-19) | inhibition of growth at 10 µM [7] | inhibition of growth at 10 µM (ACHN) | inhibition of growth at 10 µM [8] | inhibition of growth at 10 µM (SK-MEL-28) | inhibition of growth at 10 µM [9] | inhibition of growth at 10 µM [10] | inhibition of growth at 10 µM (TK-10) | inhibition of growth at 10 µM [11]
56.4%: inhibition of growth at 10 µM (MDA-MB-468)
0.6 µM: IC50 (Dihydrofolate reductase)
46.1%: inhibition of growth at 10 µM (SR)
72.5%: inhibition of growth at 10 µM (KM12)
44%: inhibition of growth at 10 µM (MCF7)
49.1%: inhibition of growth at 10 µM (K562)

Clc1ccc(/C=C2\CCCC3=C(c4ccc(Cl)cc4)Nc4ccccc4N=C32)cc1
32.8%: inhibition of growth at 10 µM (A498)
< 30%: inhibition of growth at 10 µM [1] | inhibition of growth at 10 µM (MDA-MB-231) | inhibition of growth at 10 µM (NCI-H322M) | inhibition of growth at 10 µM (NCI-H23) | inhibition of growth at 10 µM [2] | inhibition of growth at 10 µM (CCRF-CEM) | inhibition of growth at 10 µM [3] | inhibition of growth at 10 µM (SNB-75) | inhibition of growth at 10 µM (HL-60(TB)) | inhibition of growth at 10 µM (IGROV-1) | inhibition of growth at 10 µM [5] | inhibition of growth at 10 µM (PC-3) | inhibition of growth at 10 µM (SK-MEL-5) | inhibition of growth at 10 µM (NCI-H460) | inhibition of growth at 10 µM (786-0) | inhibition of growth at 10 µM (SF-268) | inhibition of growth at 10 µM (SK-OV-3) | inhibition of growth at 10 µM [6] | inhibition of growth at 10 µM (T47D) | inhibition of growth at 10 µM (CAKI-1) | inhibition of growth at 10 µM (DU-145) | inhibition of growth at 10 µM (SNB-19) | inhibition of growth at 10 µM [7] | inhibition of growth at 10 µM (ACHN) | inhibition of growth at 10 µM [8] | inhibition of growth at 10 µM (SK-MEL-28) | inhibition of growth at 10 µM [10] | inhibition of growth at 10 µM (TK-10) | inhibition of growth at 10 µM [11]
49.4 µM: TGI [12]
58.6%: inhibition of growth at 10 µM (SW-620)
39.4%: inhibition of growth at 10 µM [4]
78.5%: inhibition of growth at 10 µM (SR)
52.8%: inhibition of growth at 10 µM (K562)
> 100 µM: LC50 [12]
82.7%: inhibition of growth at 10 µM (KM12)
0.3 µM: IC50 (Dihydrofolate reductase)
34.7%: inhibition of growth at 10 µM [9]
4.1 µM: GI50 [12]
64.2%: inhibition of growth at 10 µM (MCF7)
40%: inhibition of growth at 10 µM (MDA-MB-468)
